ARFGAP1 inhibitor: inhibits rat ARF GTPase activating protein 1 | Arfgap1-stimulated ARF1 GTP hydrolysis, GDP FP detection | AID 651572 | Q62848 | inhibition, % at 16.5 µM | 0.26% of 360,000 active;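 active = inhibition above a per-plate limit, mean inhibition of low control wells plus 3 SD, cut at about 25% in these data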;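 also: 0% = DMSO wells with enzyme and 100% = wells lacking Arfgap1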
Target sequence (Q62848 1-136 limits assumed): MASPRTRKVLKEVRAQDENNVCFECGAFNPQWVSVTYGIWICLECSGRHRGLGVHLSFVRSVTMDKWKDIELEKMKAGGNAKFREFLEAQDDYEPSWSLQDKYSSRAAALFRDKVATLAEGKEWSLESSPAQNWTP
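Assay system: purified rat His6-Arfgap1 residues 1-136 (GAP domain); Reagent: human Δ17 ARF1 bound to GTP; Dosing: 16.5 µM single point, 1.26% DMSO; Times: GTP hydrolysis reaction 2 h at 25 °C; Signal: FP, GDP Alexa 633 tracer displaced from anti-GDP antibody, 620/688 nm; Measure: % inhibition from polarization.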
PAFAH1B2 FP inh: blocks human PAF acetylhydrolase 1b catalytic subunit 2; inhibition, % at 3.39 µM; recombinant PAFAH1B2, FP-rhodamine activity probe, fluorescence polarization; 1.2% of 340,000 active;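 active = inhibition above the mean of all tested compounds plus 3 SD, cut at about 24% in these data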;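 also: 0% = enzyme with DMSO and 100% = wells lacking PAFAH1B2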
PAFAH1B3 inh: inhibitors of human PAFAH1B3. recombinant PAFAH1B3, FP-rhodamine probe, fluorescence polarization. inhibition, % at 3.39 µM. 0.28% of 340,000 active;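 active = inhibition above the screen-wide average of all tested compounds plus 3 SD, cut at about 25% in these data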;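 also: 0% = enzyme with DMSO only and 100% = wells lacking PAFAH1B3 protein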
PAFAH2 inh: PAFAH2 (human) inhibition; Q99487; recombinant PAFAH2, FP-rhodamine activity probe, fluorescence polarization; inhibition, % at 3.39 µM; 0.99% of 340,000 active;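 active = inhibition above the mean over all tested compounds plus 3 SD, cut at about 30% in these data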;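 also: inhibitors block probe labeling of enzyme so polarization drops; 0% = enzyme with DMSO and 100% = wells lacking PAFAH2 protein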
pPAFAH inh: pPAFAH (human) enzyme inhibition; 1.5% of 330,000 active; Q13093; inhibition, % at 3.39 µM; recombinant pPAFAH, FP-rhodamine probe fluorescence polarization;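 active = inhibition above the mean inhibition across the screen plus 3 SD, cut at about 25% in these data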;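 also: inhibitors block binding of the rhodamine activity-based probe so polarization drops; 0% = enzyme with DMSO and 100% = wells lacking pPAFAH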
Target sequence (Q13093 whole entry, looked up): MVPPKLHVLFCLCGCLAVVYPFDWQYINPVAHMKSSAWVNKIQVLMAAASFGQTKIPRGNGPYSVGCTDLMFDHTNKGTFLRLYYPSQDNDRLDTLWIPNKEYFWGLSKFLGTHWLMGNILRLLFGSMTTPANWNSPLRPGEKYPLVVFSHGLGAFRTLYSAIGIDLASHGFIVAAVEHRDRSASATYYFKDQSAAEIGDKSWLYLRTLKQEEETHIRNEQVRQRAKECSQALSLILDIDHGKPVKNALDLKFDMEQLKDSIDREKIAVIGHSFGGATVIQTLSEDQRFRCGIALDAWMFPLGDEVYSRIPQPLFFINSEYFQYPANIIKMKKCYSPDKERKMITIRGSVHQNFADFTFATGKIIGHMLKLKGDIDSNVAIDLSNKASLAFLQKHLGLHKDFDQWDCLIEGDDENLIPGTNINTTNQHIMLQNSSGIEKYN
ASAP1 inh: ASAP1 ArfGAP inhibition; Q9ULH1; ASAP1-stimulated ARF1 GTP hydrolysis, GDP FP detection; inhibition, % at 16.5 µM; 0.19% of 360,000 active; in the data active = inhibition above about 25%;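 also: 0% = vehicle with enzyme and substrate and 100% = no enzyme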
pPAFAH FP conf: confirmation of human plasma PAF acetylhydrolase (pPAFAH) inhibitors; inhibition, % at 3.39 µM; shares compounds with pPAFAH inh; recombinant pPAFAH, FP-Rh probe fluorescence polarization; 72% of 2,300 active;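 active = mean inhibition of the triplicate above the hit cutoff set for the earlier primary screen, cut at about 25% in these data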;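 also: 0% = enzyme with DMSO and 100% = wells lacking pPAFAH enzyme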
* = called active by the depositor; nt = not tested or not shown. A selection: hits, their analogues and other compounds. The true share with any hit is near 2.7%.

SMILES | ARFGAP1 inhibitor | PAFAH1B2 FP inh | PAFAH1B3 inh | PAFAH2 inh | pPAFAH inh | ASAP1 inh | pPAFAH FP conf
O=C(O)c1cc(-c2ccco2)nn1-c1cccc(Cl)c1 | -4 | 9 | 12 | 16 | 40* | -4 | 16
CC(=O)N1CCc2c(sc(NC(=O)CS(=O)(=O)c3ccc(F)cc3)c2C#N)C1 | -3 | 6 | 14 | 12 | 43* | 0 | 7
Cc1ccc(C(NC(=O)C(C)C)c2cc([N+](=O)[O-])c3cccnc3c2O)cc1 (stereo not drawn) | 1 | 5 | 17 | 17 | 54* | 15 | 74*
CNc1ccc2c3c(cccc13)C(=O)N(C)C2=O | -8 | 58* | 68* | 71* | 54* | -1 | 39*
COc1ccc2noc3c2c1C(=O)c1ccccc1-3 | -3 | 20 | 25 | 38* | 38* | 6 | 25*
Cc1ccc(C(=O)NNC(=O)CCCN2C(=O)/C(=C/c3ccccc3Cl)SC2=S)cc1 | -14 | 2 | -12 | 3 | 46* | -10 | 53*
Cc1nc2ccc(NC(=O)c3ccc(C)c(S(=O)(=O)N4CCOCC4)c3)cc2s1 | 5 | -2 | 1 | 5 | 11 | -4 | nt
C/C(N)=C(/C#N)C(=O)COC(=O)c1cc(C)n(-c2ccc(F)cc2)c1C | 2 | 5 | 7 | 7 | 36* | -8 | 28*
CCOc1ccc(NC(=O)CN(C)C2=NS(=O)(=O)c3ccccc32)cc1 | -13 | nt | nt | nt | nt | 2 | nt
CC(C)=CCc1c(O)cc2oc3c(CC=C(C)C)c(O)c(O)c(CC=C(C)C)c3c(=O)c2c1O | 14 | 11 | 30* | -16 | 59* | 11 | 56*
COc1ccc(-c2nc3c(C)cc(Br)cn3c2Cc2ccccc2C(F)(F)F)cc1OC | -1 | nt | nt | nt | nt | 10 | nt
CC(C)CNc1cccc2c1S(=O)(=O)N(Cc1cccc(F)c1)[C@@H](C)[C@H](c1ccccc1)O2 | 9 | nt | nt | nt | nt | 0 | nt
Cc1cc(S(=O)(=O)Nc2ccc(C(=O)NCC3(N(C)C)CCCCC3)cc2)ccc1F | -1 | -1 | 6 | -7 | -9 | -2 | nt
Oc1c(Br)cc(/C=N/Nc2ccc(Cl)nn2)cc1Br | -4 | 16 | 28* | 33* | 52* | 5 | 58*
Cc1coc2c1C(=O)C(=O)c1c-2ccc2c1CCCC2(C)C | -3 | 27* | 7 | 76* | 56* | 7 | 70*
CC1CC(C)CN(S(=O)(=O)c2ccc(C(=O)N(C)Cc3ccccc3)cc2)C1 (stereo not drawn) | -15 | 3 | 2 | 1 | 1 | -4 | nt
CCCCN1CC(COc2ccc(OC)cc2)OCCS1(=O)=O (stereo not drawn) | -2 | nt | nt | nt | nt | 3 | nt
O=[N+]([O-])c1ccc(OC2OCC(O)C(O)C2O)cc1 (stereo not drawn) | 9 | nt | nt | nt | nt | 1 | nt
CCOC(=O)c1ccc(N2C(=O)CC(Sc3ncccn3)C2=O)cc1 (stereo not drawn) | 6 | 0 | 6 | -3 | 40* | -8 | 5
O=C(O)CCc1ccc(-c2ccc(Br)cc2)n1Cc1ccco1 | -2 | 5 | -3 | 18 | 45* | -15 | 33*
CC(=O)c1ccc(NC(=O)c2ccc3nc(-c4ccco4)c(-c4ccco4)nc3c2)cc1 | nt | 6 | 23 | 15 | 62* | nt | 50*
CCC(=O)OC1(C)C(=O)C=C2C=C(c3ccsc3)OC=C2C1=O (stereo not drawn) | nt | -5 | 6 | 16 | 48* | nt | 34*
N#CC1=C(N)Oc2n[nH]c(-c3cccs3)c2C1c1ccsc1 (stereo not drawn) | -4 | 10 | 8 | 10 | 38* | 12 | 6
Nc1[nH]c(C(=O)c2ccc(Br)cc2)c(-c2ccc(Cl)cc2)c1C(=O)NCCc1c[nH]c2ccccc12 | -4 | nt | nt | nt | nt | 2 | nt
COc1ccc(-c2ccc(C(=O)NCc3ccco3)c3occc23)c(C)c1 | 3 | nt | nt | nt | nt | 4 | nt
SMILES | ARFGAP1 inhibitor | PAFAH1B2 FP inh | PAFAH1B3 inh | PAFAH2 inh | pPAFAH inh | ASAP1 inh | pPAFAH FP conf
COc1ccc(S(=O)(=O)CC(=O)c2cc3cccc(C)c3oc2=O)cc1 | nt | -1 | 5 | 8 | 16 | nt | nt
COc1ccc(-n2c(C)cc(/C=C3\SC(=O)NC3=O)c2C)cc1 | 8 | 0 | 1 | 1 | 40* | -4 | 23
COc1cccc(C2NC(=S)N(Cc3ccc(Br)cc3)C(C)=C2C(C)=O)c1 (stereo not drawn) | 15 | nt | nt | nt | nt | 2 | nt
Cc1cc(C)n2c(SCC(O)=C(C#N)c3nc4ccccc4[nH]3)nnc2n1 | -4 | 2 | 3 | 3 | nt | 1 | nt
Cc1ccc(SCc2cc(=O)c3c(=O)n(-c4ccccc4)[nH]c3[nH]2)cc1 | 8 | 25* | 14 | 25 | 46* | -2 | 21
CC(C)[C@H](NC(=O)c1ccc(Cl)c(Cl)c1)C(=O)N1CCC[C@H]1C(=O)NCCc1ccccc1Cl | -1 | nt | nt | nt | nt | 7 | nt
COc1ccc(C2=NS(=O)(=O)N(C)C(C(=O)Nc3ccc(OC)c(OC)c3)=C2)cc1 | 20 | 3 | -4 | 4 | 5 | 14 | nt
CCCCS(=O)(=O)N1CCCc2nc(-c3ccc(F)cc3)ccc21 | -3 | nt | nt | nt | nt | 0 | nt
O=C(N/N=C1/CCSC1)c1cc(Br)ccc1O | 2 | 10 | 14 | 16 | 37* | 1 | 11
COc1ccccc1NC(=O)CSc1sc2c(O)cc(=O)[nH]c2c1C#N | 3 | 11 | 14 | 17 | 39* | 13 | 12
Cc1ccccc1C(=O)N/N=C/c1ccc([N+](=O)[O-])s1 | 0 | 3 | 11 | 10 | 10 | 4 | nt
Cc1cc(N(C)C)cc(C)c1N=Nc1cc[n+]([O-])cc1 | 3 | nt | nt | nt | nt | -1 | nt
O=c1cc(CSc2ccc(Cl)cc2)[nH]c2[nH]n(-c3ccccc3)c(=O)c12 | -5 | 45* | 6 | 33* | 43* | -1 | 27*
O=C(Cc1nnc(NC(=O)c2ccccc2)s1)N/N=C/c1ccc(O)cc1 | -7 | 6 | 11 | 8 | 6 | 10 | nt
O=C(c1cc(COc2ccc(F)cc2Cl)on1)N1CCN(C2CCCCC2)C(=O)C1 | 8 | -1 | 0 | 0 | 4 | 10 | nt
N#CC1=C(N)Oc2cc(N)ccc2C1c1ccc(Cl)cc1 (stereo not drawn) | 1 | 16 | 12 | 5 | 43* | 0 | 0
C=CCc1cccc(/C=N/NC(=O)CNc2ccccc2OC)c1O | 1 | 4 | 8 | 11 | 13 | 6 | nt
CCC(=Nc1ccc(N)cc1)C1=C(O)C(C(=O)OC)C(C)(C)CC1=O (stereo not drawn) | 8 | -2 | 12 | 9 | 58* | 1 | 1
COc1ccc(CNC(=O)COC(=O)c2ccc(Br)cc2)cc1 | 2 | 4 | 8 | -17 | 12 | 4 | nt
COc1ccc(C)cc1Nc1n[n+](-c2ccccc2)c(-c2c(Cl)cccc2Cl)s1 | -9 | nt | nt | nt | 53* | 4 | 53*
CC1CCCC(NC(=O)COc2ncnc3ccccc23)C1C (stereo not drawn) | 9 | 3 | 10 | 9 | -8 | -3 | nt
COC(=O)[C@]12C[C@H](CC(=O)NCCCN3CCCC3=O)C(=O)N(Cc3ccc4c(c3)OCO4)C1=C[C@H](COCc1ccccc1)O[C@@H]2C | -1 | nt | nt | nt | nt | 9 | nt
COc1cc(=O)oc(C=O)c1C | 6 | nt | nt | nt | nt | 5 | nt

Bioassay records deposited in PubChem BioAssay by The Scripps Research Institute Molecular Screening Center.
